Laboratory results published in ChEMBL document CHEMBL1914430, “Synthesis of some new 1,3,5-trisubstituted pyrazolines bearing benzene sulfonamide as anticancer and anti-inflammatory agents” (Bioorg Med Chem Lett, 2011).

Columns and labels:
Assay type in all cases: functional
[1] = system: Rattus norvegicus; experiment: Antiinflammatory activity in Wistar rat assessed as inhibition of carrageenan-induced hind paw edema at 20 mg/kg, po administered 30 mins before carrageenan challenge measured after 5 hrs by plethysmometer
In short: (§1)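 Wistar rats of either sex, 150–175 g, fasted 16 h, n = 6 per group. Compound given orally at 20 mg/kg as a suspension in 1% CMC in water (10 mL/kg); controls got vehicle only. After 30 min, 0.1 mL of 1% carrageenan in saline was injected subplantar into the left hind paw. Paw volume was measured by plethysmometer at 0, 3 and 5 h. Inhibition = (1 − Vt/Vc) × 100, reported as mean ± SEM.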

[2] = system: CAKI-1; experiment: Anticancer activity against human Caki1 cells after 48 hrs; conditions: CAKI-1, 48 h
In short: (§2)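 NCI Drug Evaluation Branch 60-cell-line screen across leukemia, melanoma, lung, colon, CNS, ovarian, renal, prostate and breast panels. The incubation period is 48 h. Parameters are derived from dose–response data: GI50 is the concentration giving 50% decrease in net growth, TGI is total growth inhibition, and LC50 is net 50% loss of initial cells. Values beyond the tested range are reported as greater or less than the maximum or minimum concentration.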

[3] = system: Malme-3M; experiment: Anticancer activity against human MALME-3M cells after 48 hrs; in short: as §2
[4] = system: HT-29; experiment: Anticancer activity against human HT-29 cells after 48 hrs; conditions: HT-29, 48 h; in short: as §2
[5] = system: MOLT-4; experiment: Anticancer activity against human MOLT4 cells after 48 hrs; conditions: MOLT-4, 48 h
In short: (§3)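 NCI 60-line panel protocol with a 48 h incubation. Per line: GI50 = concentration giving 50% decrease in net cell growth; TGI = total growth inhibition; LC50 = net 50% loss of initial cells. When the level was not reached or was exceeded, the value is given as greater or less than the highest or lowest concentration tested.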

[6] = system: MDA-MB-435; experiment: Anticancer activity against human MDA-MB-435 cells after 48 hrs; conditions: MDA-MB-435, 48 h; in short: as §2
[7] = system: PC-3; experiment: Anticancer activity against human PC3 cells after 48 hrs; conditions: PC-3, 48 h; in short: as §3
[8] = system: KM12; experiment: Anticancer activity against human KM12 cells after 48 hrs; conditions: KM12, 48 h; in short: as §2
[9] = system: Rattus norvegicus; experiment: Antiinflammatory activity in Wistar rat assessed as inhibition of carrageenan-induced hind paw edema at 20 mg/kg, po administered 30 mins before carrageenan challenge measured after 3 hrs by plethysmometer; in short: as §1
[10] = system: HL-60(TB); experiment: Anticancer activity against human HL-60(TB) cells after 48 hrs; conditions: HL-60, 48 h
In short: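 NCI 60-cell-line panel protocol: cells exposed to compound for 48 h. Initial one-dose screen at 10⁻⁵ M. GI50 = concentration giving 50% decrease in net cell growth. TGI = concentration giving total growth inhibition. LC50 = concentration giving net 50% loss of initial cells at the end of incubation. A value not reached or exceeded is reported as greater or less than the highest or lowest concentration tested.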

[11] = system: OVCAR-5; experiment: Anticancer activity against human OVCAR5 cells after 48 hrs; conditions: OVCAR-5, 48 h; in short: as §3
[12] = system: NCI-H322M; experiment: Anticancer activity against human NCI-H322M cells after 48 hrs; in short: as §3
[13] = system: HCC 2998; experiment: Anticancer activity against human HCC2998 cells after 48 hrs; conditions: HCC 2998, 48 h; in short: as §2
[14] = system: SF-295; experiment: Anticancer activity against human SF295 cells after 48 hrs; conditions: SF-295, 48 h; in short: as §3
[15] = system: HOP-92; experiment: Anticancer activity against human HOP92 cells after 48 hrs; conditions: HOP-92, 48 h; in short: as §2
[16] = system: DU-145; experiment: Anticancer activity against human DU145 cells after 48 hrs; conditions: DU-145, 48 h; in short: as §2
[17] = system: SF-539; experiment: Anticancer activity against human SF539 cells after 48 hrs; conditions: SF-539, 48 h; in short: as §3
[18] = system: A549; experiment: Anticancer activity against human A549 cells after 48 hrs; conditions: A549, 48 h; in short: as §2
[19] = system: HCT-116; experiment: Anticancer activity against human HCT116 cells after 48 hrs; conditions: HCT-116, 48 h; in short: as §2
[20] = system: CCRF-CEM; experiment: Anticancer activity against human CCRF-CEM cells after 48 hrs; in short: as §2
[21] = system: SK-MEL-28; experiment: Anticancer activity against human SK-MEL-28 cells after 48 hrs; conditions: SK-MEL-28, 48 h; in short: as §3
[22] = system: OVCAR-8; experiment: Anticancer activity against human OVCAR8 cells after 48 hrs; conditions: OVCAR-8, 48 h; in short: as §3
[23] = system: SK-MEL-2; experiment: Anticancer activity against human SK-MEL-2 cells after 48 hrs; conditions: SK-MEL-2, 48 h; in short: as §3
[24] = system: UO-31; experiment: Anticancer activity against human UO31 cells after 48 hrs; conditions: UO-31, 48 h, read-out: LC50 (the source's name)
In short: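 NCI ~60 human tumour cell line panel with a 48 h incubation. GI50 is the concentration giving a 50% fall in net growth, TGI gives total growth inhibition, and LC50 gives a net 50% loss of initial cells. An effect not reached or exceeded is reported as greater or less than the highest or lowest concentration tested.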

[25] = system: MCF7; experiment: Anticancer activity against human MCF7 cells after 48 hrs; conditions: MCF7, 48 h; in short: as §2
[26] = system: OVCAR-3; experiment: Anticancer activity against human OVCAR3 cells after 48 hrs; conditions: OVCAR-3, 48 h; in short: as §3
[27] = system: NCI-H226; experiment: Anticancer activity against human NCI-H226 cells after 48 hrs; conditions: NCI-H226, 48 h; in short: as §3
[28] = read-out: LC50 (the source's name)

In the case of `Cc1cc(O)c(C2=NN(c3ccc(S(N)(=O)=O)cc3)C(c3ccccc3O)C2)cc1Cl` (stereo not given), the inhibition in vivo at 20 mg/kg [1] is reported as 59.5%, the GI50 [2] is reported as 1.56 µM and the LC50 (concentration giving 50% net loss of initial cells) [2] is reported as 16.6 µM. The TGI [2] was 4.44 µM, the GI50 [3] was 2.72 µM and the TGI [3] was 7.34 µM. The CC50 [3, 28] was 59.2 µM, the GI50 [4] was 2.37 µM and the TGI [4] was 5.1 µM. The CC50 [4, 28] was 12.9 µM, the GI50 [5] was 4.74 µM and the LC50 [5] was > 100 µM. The TGI [5] was 34.4 µM, the GI50 [6] was 2.04 µM and the TGI [6] was 4.49 µM. It also gave a CC50 [6, 28] of 9.88 µM, a GI50 [7] of 1.33 µM and a TGI [7] of 3.52 µM. For the same compound, the CC50 [7, 28] was 9.33 µM, the GI50 [8] was 1.78 µM and the LC50 (concentration causing net 50% loss of initial cells) [8] was 6.82 µM. The TGI [8] was 3.48 µM, the inhibition in vivo at 20 mg/kg [9] was 73.6% and the GI50 [10] was 2.99 µM. For the same compound, the LC50 [10] was > 100 µM, the TGI [10] was 7.32 µM and the GI50 [11] was 1.73 µM. It also gave an LC50 [11] of 8.12 µM, a TGI [11] of 3.75 µM and a GI50 [12] of 2.5 µM. For the same compound, the LC50 (net 50% loss of initial cells) [12] was 26 µM, the TGI [12] was 7.24 µM and the GI50 [13] was 2.13 µM. It also gave an LC50 (net 50% loss of initial cells) [13] of 8.74 µM, a TGI [13] of 4.31 µM and a GI50 [14] of 1.66 µM. It also gave an LC50 (concentration giving net 50% loss of initial cells) [14] of 8.09 µM, a TGI [14] of 3.67 µM and a GI50 [15] of 1.46 µM. For the same compound, the TGI [15] was 6.51 µM, the CC50 [15, 28] was 37.8 µM and the GI50 [16] was 2.41 µM. The LC50 (concentration causing net 50% loss of initial cells) [16] was 10.6 µM, the TGI [16] was 4.95 µM and the GI50 [17] was 1.6 µM. The LC50 (concentration causing net 50% loss of initial cells) [17] was 5.69 µM, the TGI [17] was 3.02 µM and the GI50 [18] was 3.69 µM. The LC50 (net 50% loss of initial cells) [18] was 60.5 µM, the TGI [18] was 15.5 µM and the GI50 [19] was 1.66 µM. It also gave a TGI [19] of 3.02 µM, a CC50 [19, 28] of 5.5 µM and a GI50 [20] of 4.17 µM. The LC50 (concentration causing net 50% loss of initial cells) [20] was > 100 µM, the TGI [20] was > 100 µM and the GI50 [21] was 4.05 µM. The TGI [21] was 13.5 µM, the CC50 [21, 28] was 37.8 µM and the GI50 [22] was 3.89 µM. The TGI [22] was 16.5 µM, the CC50 [22, 28] was 91.8 µM and the GI50 [23] was 11 µM. It also gave an LC50 [23] of 67 µM, a TGI [23] of 27.2 µM and a CC50 [24] of 38.5 µM. For the same compound, the GI50 [25] was 2.66 µM, the LC50 [25] was 49.5 µM and the TGI [25] was 9.77 µM. The GI50 [26] was 1.81 µM, the LC50 (concentration giving 50% net loss of initial cells) [26] was 11.3 µM and the TGI [26] was 3.73 µM. The GI50 [27] was 2.21 µM, the TGI [27] was 7.55 µM and the CC50 [27, 28] was 86.5 µM.
